In the library only some 2.2% were active in any assay of this set; here they are far more common.
Wee1 degr inh: Wee1 degradation inhibitors, primary screen, cell-based, HeLa, Wee1K328M-luciferase, luminescence. Wee1-like protein kinase (Homo sapiens), P30291. HeLa Luc-Wee1K328M stability; 100% = proteasome inhibitor MG132 effect. reporter increase, % at 5 µM. actives 1.2% (n = 220,000);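 active = activation above the mean of all tested compounds plus 3 SD, set per screening run, cut at about 8.8% in these data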;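 note: cells exposed to compound for 20 h before luminescence read; 0% = DMSO alone and 100% = MG132 at 30 µM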
Thrombin inh: human alpha-thrombin inhibitors, primary screen, counter-screen for coagulation protease inhibitor project, biochemical, 1536-well, fluorogenic AMC substrate. Prothrombin (Homo sapiens), P00734. Boc-VPR-AMC fluorogenic substrate cleavage. inhibition, % at 5 µM. actives 0.26% (n = 220,000). AID 1046, 2008;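 active = inhibition at or above 40%; inactive = inhibition below 40%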;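 note: 0% = enzyme with no compound and 100% = wells without enzyme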
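Material: human alpha-thrombin enzyme / Medium: pH 7.5 Tris (50 mM) with NaCl 150 mM, Tween 20 0.05% / Compound: single-point dosing at 5 µM, 0.2% DMSO / Incubation: enzyme reaction carried out at room temperature / Detection: AMC fluorescence, 355/460 nm / Read-out basis: percent inhibition scaled between no-compound controls and no-enzyme blanks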
FXIa inh: human FXIa protease inhibitors, primary screen, biochemical, 1536-well | inhibition, % at 5 µM | actives 0.14% (n = 220,000) | Coagulation factor XI (Homo sapiens), P03951 | purified FXIa, Boc-Glu-Ala-Arg-AMC fluorogenic substrate;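 active = inhibition of at least 40%; inactive = inhibition below 40%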;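 note: fluorescence of freed AMC excited at 355 nm; 0% = enzyme without compound and 100% = no enzyme blank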
Target sequence (P03951 19-387 limits assumed): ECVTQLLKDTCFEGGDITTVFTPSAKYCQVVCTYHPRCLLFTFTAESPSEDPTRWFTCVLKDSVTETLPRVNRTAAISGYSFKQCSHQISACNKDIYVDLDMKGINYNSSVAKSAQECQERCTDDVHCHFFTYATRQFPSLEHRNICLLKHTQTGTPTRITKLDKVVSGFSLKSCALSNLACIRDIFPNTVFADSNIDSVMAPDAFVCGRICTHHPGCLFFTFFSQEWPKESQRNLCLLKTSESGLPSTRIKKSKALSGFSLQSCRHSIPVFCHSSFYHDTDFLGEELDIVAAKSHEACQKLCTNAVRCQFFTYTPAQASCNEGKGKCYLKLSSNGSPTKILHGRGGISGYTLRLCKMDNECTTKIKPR
Target sequence (P03951 388-625 limits assumed): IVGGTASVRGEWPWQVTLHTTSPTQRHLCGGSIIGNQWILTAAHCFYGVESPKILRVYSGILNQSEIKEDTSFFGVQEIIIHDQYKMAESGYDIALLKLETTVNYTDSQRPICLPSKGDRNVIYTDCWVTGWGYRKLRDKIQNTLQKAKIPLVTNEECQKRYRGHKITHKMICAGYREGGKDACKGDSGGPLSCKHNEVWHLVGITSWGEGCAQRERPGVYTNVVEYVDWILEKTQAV
KLK5 inh: human KLK5 protease inhibitors, primary screen, biochemical, 1536-well. inhibition, % at 5 µM. actives 0.59% (n = 210,000). AID 873, 2007. Kallikrein-5 (Homo sapiens), Q9Y337. recombinant hK5, fluorogenic AMC substrate cleavage;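 active = inhibition of 40% or more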;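 note: 0% = enzyme controls without compound and 100% = no-enzyme blanks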
FXIIa inh 1536: human FXIIa protease inhibitors, primary screen, biochemical, 1536-well. Coagulation factor XII (Homo sapiens), P00748. purified FXIIa, Boc-QGR-AMC fluorogenic substrate, 2 h. inhibition, % at 5 µM. actives 0.3% (n = 220,000). AID 800, 2007; in the data active = inhibition above about 40%;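 note: 0% = enzyme with no compound and 100% = blank without enzyme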
* hit, by the source's call; nt = no result given; ! = not active in a repeat.

SMILES | Wee1 degr inh | Thrombin inh | FXIa inh | KLK5 inh | FXIIa inh 1536
O=c1[nH]c(=S)n(C2CC2)c(O)c1/C=N/Nc1ccccc1 | 1.7 | 4.2 | 11.6 | -11.0 | 21.0
CCn1c(=O)n(CC)c2cc([N+](=O)[O-])c(N3CCNCC3)cc21 | -1.5 | 31.8 | 30.6 | 11.7 | 20.4
CCOC(=O)C1(c2ccccc2)CCN(CC(=O)Nc2cccc3ccccc23)CC1 | -1.6 | 2.4 | 21.1 | -21.9 | 11.0
O=[N+]([O-])c1ccc(N2CCNCC2)cc1NC1CC1 | 6.3 | -1.9 | -0.1 | 5.2 | 11.9
CCC(=O)N1N=C(c2c(O)n(CCc3ccccc3)c(=O)[nH]c2=O)CC1c1ccc(OC)c(OC)c1 (configuration not stated) | -2.1 | -1.5 | 0.8 | -28.1 | 9.7
CC(=O)NC1C(OC(=O)Cc2ccccc2)OC(COC(C)=O)C(OC(C)=O)C1OC(C)=O (configuration not stated) | -0.6 | 3.7 | -4.1 | -16.6 | 1.7
Cc1ccc(S(=O)(=O)CC(=O)c2cc(C)c(OC(=O)N(C)C)c(C)c2)cc1 | 2.9 | -17.5 | -1.2 | -3.9 | 7.8
CC(=O)c1ccccc1NC(=O)C1C2CCC(O2)C1C(=O)O (configuration not stated) | 0.0 | 0.8 | 3.5 | -20.9 | 14.1
CC(C)[N+]12CCC(CC1)C(C(O)(c1ccccc1)c1ccccc1)C2 (configuration not stated) | 3.1 | -4.8 | -4.4 | -4.8 | -2.0
Cc1ccccc1-n1c(/C=C/c2ccccn2)nc2ccccc2c1=O | 0.7 | 4.9 | 2.8 | 5.8 | 15.6
COc1ccc(C2SCC(=O)Nc3c2c(C)nn3C2CCOC(C)(C)C2)cc1 (configuration not stated) | -0.3 | 5.5 | 6.3 | -7.4 | 19.6
Cc1ccsc1C(=O)C1CCCN(Cc2cnc(N)nc2)C1 (configuration not stated) | 9.6* | 5.9 | 8.0 | 5.1 | 9.1
Cc1ccsc1C(=O)C1CCCN(Cc2cnn(C(C)C)c2)C1 (configuration not stated) | -0.2 | -8.8 | -0.7 | 1.6 | 8.5
Cc1ccccc1NC(=O)CCl | -2.3 | 49.8* | 0.9 | -4.8 | 13.4
CC1CC(NC(=O)C2C3CCC(O3)C2C(=O)O)CC(C)(C)C1 (configuration not stated) | 1.3 | -4.3 | 23.4 | -5.2 | 45.5*
CC12CN3CC(C)(CN(C1)C3c1ccco1)C2=O (configuration not stated) | 9.3* | 29.7 | 7.2 | 29.1 | 27.0
COc1ccc(OCC(=O)N2CCN(C/C=C/c3ccccc3)CC2)cc1 | -0.1 | 82.5* | 38.1 | 25.9 | nt
CN1CCN(c2c(C#N)c(C(F)(F)F)nn2C)CC1 | 0.0 | -6.4 | -3.2 | -6.2 | -1.4
CC(=O)N1CCN(c2ccc(N=Cc3c(O)n(-c4ccc(Cl)cc4)c(=O)[nH]c3=O)cc2)CC1 | 1.1 | 9.5 | 9.3 | 58.9* | 14.7
Cn1nnc(CC[N+](C)(C)C)n1 | 0.4 | 43.0* | 56.1* | 38.5 | 27.3
CCNc1cc(N2CCNCC2)ccc1[N+](=O)[O-] | 2.7 | 33.8 | 68.0* | 27.8 | 28.0
COc1ccc(C(=O)C(Cc2ccccc2)N(C)C)cc1 (configuration not stated) | -0.1 | 1.4 | 2.3 | -9.3 | 16.3
CCCC(=O)NC(Oc1ccc(C(C)=O)cc1)C(Cl)(Cl)Cl (configuration not stated) | 5.3 | -10.1 | -2.7 | 1.8 | 0.3
Cc1nn(C2CCOC(C)(C)C2)c2c1C(c1ccc3c(c1)OCO3)SCC(=O)N2 (configuration not stated) | 11.2* | -4.3 | -12.1 | -10.4 | -0.8
Cc1ccc(N=C(N(C)C)P(=O)(N(C)C)N(C)C)cc1 | 1.4 | nt | 5.6 | 3.2 | 7.9
SMILES | Wee1 degr inh | Thrombin inh | FXIa inh | KLK5 inh | FXIIa inh 1536
O=P(C(=Nc1ccc(Cl)cc1)N1CCOCC1)(N1CCOCC1)N1CCOCC1 | -1.1 | 28.0 | 15.1 | 41.7* | 19.8
Cc1cc(C(=O)CS(=O)(=O)c2ccccc2)cc(C)c1OC(=O)N(C)C | 10.0* | -13.0 | -5.5 | -2.8 | 5.0
CN(C)P(=O)(CCl)Nc1ccccc1 (configuration not stated) | -0.9 | -6.1 | 3.3 | 0.1 | 9.0
CCC(=NCC1CCCO1)c1c(O)n(-c2ccccc2)c(=O)[nH]c1=O (configuration not stated) | 1.9 | 14.6 | 18.0 | 60.8* | 17.9
NNC(=O)CN1C(=O)CN=C(c2ccccc2)c2cc(Br)ccc21 | -2.6 | 33.4 | 19.1 | 27.2 | 44.4*
CN(C)C(Cc1ccccc1)C(=O)c1ccc(-c2ccccc2)cc1 (configuration not stated) | 0.2 | 16.9 | 10.6 | 97.7* | 13.3
N=C1SCC(=O)N1Cc1ccccc1 | 1.4 | -5.2 | -7.0 | -11.8 | 0.1
COc1cccc(N=Nc2c(O)[nH]c(=S)[nH]c2=O)c1 | 1.9 | -2.9 | 7.3 | -8.0 | 16.0
CCN(CC)P(=O)(NC(=O)C(Cl)(Cl)Cl)N(CC)CC.[Cl-].[Cl-].[Cl-].[Nd+3] | 0.6 | -6.3 | -4.9 | -0.1 | 7.4
CN(C)CP(=O)(Nc1ccccc1)N(C)C (configuration not stated) | -0.3 | 27.2 | 5.3 | 66.8* | 18.6
N=c1n(CCO)c2ccccc2n1Cc1ccccc1 | 1.1 | 67.3* | 14.1 | 30.4 | 16.8
CN1C2CCC1/C(=C/c1ccccn1)C(=O)/C2=C\c1ccccn1 | 21.4* | -2.2 | 6.4 | -10.0 | 19.3
O=C(NCCN1CCOCC1)c1ccc(Cl)nc1Cl | 2.0 | nt | 7.8 | 7.6 | 14.9
CCOC(=O)C1(c2ccccc2)CCN(Cc2cccc(C(=O)O)c2)CC1 | -2.8 | 19.6 | 11.6 | 44.1* | 18.9
O=c1oc2ccccc2c(O)c1[C@H]1c2ccc(O)cc2Oc2c1c(=O)oc1ccccc21 | -1.3 | 0.6 | 2.4 | 1.0 | 3.9
O=[N+]([O-])/C=C1\NCCN1Cc1ccc(Cl)nc1 | 9.6*! | -9.1 | -0.1 | -1.7 | 9.3
COc1ccc(NC(=O)c2cc([N+](=O)[O-])ccc2N2CCNCC2)cc1 | -1.3 | 5.1 | 22.6 | 51.1* | 29.4
O=c1[nH]c(=S)n(C2CC2)c(O)c1/C=N/Nc1cccc2ccccc12 | 8.9* | -1.6 | 13.8 | -66.4 | 11.1
COc1ccc(N=Nc2c(O)[nH]c(=S)[nH]c2=O)cc1 | 9.8* | 2.1 | 3.6 | 1.5 | 4.9
O=c1[nH]c(=S)n(C2CCCCC2)c(O)c1/C=N/N1CCOCC1 | -3.4 | 18.5 | 7.8 | 6.7 | 12.7
O=C1CN=C(c2ccccc2)c2cc(Br)ccc2N1Cc1cc(=O)n2ccccc2n1 | -1.1 | 0.8 | 7.8 | -19.6 | 10.4
CN(CC1COc2ccccc2O1)c1nc(-c2cccnc2)nc2ccccc12 (configuration not stated) | 1.0 | 17.3 | 11.0 | 52.9* | 10.2

High-throughput results as filed in PubChem.
